Measured values taken from BindingDB's records for doi:10.1021/jm2007886 (Universidad Complutense De Madrid, 2011).
pKi: −log10 of the molar value.

Experiments:
[1] = target: T1, 5-hydroxytryptamine receptor 1A (Rattus norvegicus, UniProt P19327); assay: Displacement of [3H]-8-OH-DPAT from 5-HT1A receptor in Sprague-Dawley albinus rat cerebral cortex membranes after 15 mins
T1 sequence (P19327 whole entry): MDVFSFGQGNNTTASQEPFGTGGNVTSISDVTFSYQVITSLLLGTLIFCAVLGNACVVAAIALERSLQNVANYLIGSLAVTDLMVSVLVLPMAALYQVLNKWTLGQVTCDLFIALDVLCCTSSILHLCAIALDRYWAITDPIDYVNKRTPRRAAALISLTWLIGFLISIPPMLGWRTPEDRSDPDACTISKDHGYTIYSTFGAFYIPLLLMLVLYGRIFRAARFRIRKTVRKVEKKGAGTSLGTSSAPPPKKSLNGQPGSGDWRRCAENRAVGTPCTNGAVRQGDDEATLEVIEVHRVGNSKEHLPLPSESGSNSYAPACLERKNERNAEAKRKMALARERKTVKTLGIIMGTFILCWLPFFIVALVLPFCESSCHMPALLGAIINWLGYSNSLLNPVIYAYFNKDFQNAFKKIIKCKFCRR

[2] = target: 5-hydroxytryptamine receptor 2A (Rattus norvegicus, UniProt P14842); assay: Displacement of [3H]ketanserin from 5HT2A receptor in Sprague-Dawley albinus rat frontal cortex membranes after 15 mins
Chain of 5-hydroxytryptamine receptor 2A (P14842 whole entry): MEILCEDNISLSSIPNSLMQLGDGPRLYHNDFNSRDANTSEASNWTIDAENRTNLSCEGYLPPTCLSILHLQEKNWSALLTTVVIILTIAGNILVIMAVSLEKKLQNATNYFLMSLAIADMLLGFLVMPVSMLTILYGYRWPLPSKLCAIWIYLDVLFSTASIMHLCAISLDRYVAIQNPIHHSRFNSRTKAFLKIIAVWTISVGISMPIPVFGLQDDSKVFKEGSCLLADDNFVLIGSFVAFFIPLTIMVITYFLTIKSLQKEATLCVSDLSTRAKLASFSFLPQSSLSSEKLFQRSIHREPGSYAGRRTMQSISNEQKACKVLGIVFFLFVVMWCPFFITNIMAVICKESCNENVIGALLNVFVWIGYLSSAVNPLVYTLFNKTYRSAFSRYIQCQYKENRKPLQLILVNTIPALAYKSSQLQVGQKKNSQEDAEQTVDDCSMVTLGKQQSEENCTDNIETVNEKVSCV
Procedure, shortened: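 Rat frontal cortex membranes (male Sprague–Dawley, 180–200 g). Nonspecific binding was set with 1 μM cinanserin.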

[3] = target: T2, 5-hydroxytryptamine receptor 3A (Rattus norvegicus, UniProt P35563); assay: Displacement of [3H]-LY278584 from 5HT3 receptor in Sprague-Dawley albinus rat cerebral cortex membranes after 30 mins
T2 sequence (P35563 whole entry): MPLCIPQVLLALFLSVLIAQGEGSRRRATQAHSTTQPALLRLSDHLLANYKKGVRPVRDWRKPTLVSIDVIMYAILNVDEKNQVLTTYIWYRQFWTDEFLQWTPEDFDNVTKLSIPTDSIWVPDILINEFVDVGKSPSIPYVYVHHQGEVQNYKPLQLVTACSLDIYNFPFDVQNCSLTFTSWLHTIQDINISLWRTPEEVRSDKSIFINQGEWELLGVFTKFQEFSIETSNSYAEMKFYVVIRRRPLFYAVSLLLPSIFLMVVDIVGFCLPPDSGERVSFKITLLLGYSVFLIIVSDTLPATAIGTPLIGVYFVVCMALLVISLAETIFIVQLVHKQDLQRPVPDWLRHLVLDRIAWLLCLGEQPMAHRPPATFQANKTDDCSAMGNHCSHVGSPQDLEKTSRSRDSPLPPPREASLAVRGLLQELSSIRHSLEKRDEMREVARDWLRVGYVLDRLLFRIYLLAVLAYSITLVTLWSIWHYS

D(2) dopamine receptor = D(2) dopamine receptor (Rattus norvegicus, UniProt P61169); assay: Displacement of [3H]spiperone from dopamine D2 receptor in Sprague-Dawley albinus rat striatal membranes after 15 mins
Chain of D(2) dopamine receptor (P61169 whole entry): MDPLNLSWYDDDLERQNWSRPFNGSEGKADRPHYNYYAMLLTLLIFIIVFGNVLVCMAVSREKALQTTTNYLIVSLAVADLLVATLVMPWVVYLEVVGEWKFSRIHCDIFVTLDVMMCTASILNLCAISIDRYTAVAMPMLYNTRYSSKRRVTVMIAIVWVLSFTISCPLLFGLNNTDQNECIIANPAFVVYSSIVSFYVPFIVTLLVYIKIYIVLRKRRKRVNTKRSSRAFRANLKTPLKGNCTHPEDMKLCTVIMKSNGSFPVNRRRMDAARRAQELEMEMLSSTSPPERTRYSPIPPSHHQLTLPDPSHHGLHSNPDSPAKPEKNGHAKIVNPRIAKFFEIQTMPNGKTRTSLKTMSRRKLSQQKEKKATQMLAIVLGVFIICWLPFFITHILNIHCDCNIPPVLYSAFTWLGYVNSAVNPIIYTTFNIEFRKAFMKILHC

[4] = target: 5-hydroxytryptamine receptor 4 (Rattus norvegicus, UniProt Q62758); assay: Displacement of [3H]GR113808 from 5HT4 receptor in Sprague-Dawley albinus rat striatal membranes after 30 mins by scintillation counting
Chain of 5-hydroxytryptamine receptor 4 (Q62758 whole entry): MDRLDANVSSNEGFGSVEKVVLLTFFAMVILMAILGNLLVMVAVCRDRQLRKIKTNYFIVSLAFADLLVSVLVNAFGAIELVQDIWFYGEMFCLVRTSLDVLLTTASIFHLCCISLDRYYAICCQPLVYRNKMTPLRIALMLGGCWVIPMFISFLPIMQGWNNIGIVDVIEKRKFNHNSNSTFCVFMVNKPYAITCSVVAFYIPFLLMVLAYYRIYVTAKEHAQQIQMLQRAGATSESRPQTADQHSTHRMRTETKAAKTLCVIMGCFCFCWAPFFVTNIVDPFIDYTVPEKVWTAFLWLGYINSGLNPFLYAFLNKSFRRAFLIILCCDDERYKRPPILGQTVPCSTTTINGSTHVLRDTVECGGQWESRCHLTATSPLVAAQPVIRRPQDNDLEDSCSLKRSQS

[5] = target: 5-hydroxytryptamine receptor 7 (Rattus norvegicus, UniProt P32305); assay: Displacement of [3H]-5-CT from 5HT7 receptor in Sprague-Dawley albinus rat hyphalamic membranes after 120 mins
Chain of 5-hydroxytryptamine receptor 7 (P32305 whole entry): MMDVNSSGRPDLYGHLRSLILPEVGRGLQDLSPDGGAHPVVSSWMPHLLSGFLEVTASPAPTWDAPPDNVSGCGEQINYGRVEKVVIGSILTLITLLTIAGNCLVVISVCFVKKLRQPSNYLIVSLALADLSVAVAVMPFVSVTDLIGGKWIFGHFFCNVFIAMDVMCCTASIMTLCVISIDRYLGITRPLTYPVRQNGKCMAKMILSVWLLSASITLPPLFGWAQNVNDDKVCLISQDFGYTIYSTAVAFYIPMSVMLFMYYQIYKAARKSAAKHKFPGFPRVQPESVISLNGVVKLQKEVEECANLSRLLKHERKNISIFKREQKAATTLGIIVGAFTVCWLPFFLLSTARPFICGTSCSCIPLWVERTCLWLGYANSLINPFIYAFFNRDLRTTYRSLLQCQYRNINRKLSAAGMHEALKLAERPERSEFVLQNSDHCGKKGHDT

Row | SMILES | pKi [1] | pKi [2] | pKi [3] | also measured
1 | O=c1n(CCCCNCc2ccc3ccccc3n2)c(O)c2n1CCC2 |  | < 6.00 | < 6.00 | 
2 | O=c1n(CC#CCNCC2CCc3ccccc3O2)c(O)c2n1CCC2 (stereo not given) | < 6.00 |  |  | 
3 | O=c1n(CCCCNCC2CCc3ccccc3O2)c(O)c2n1CCCC2 (stereo not given) |  | < 6.00 | < 6.00 | 
4 | O=c1n(CCCCNCc2ccc3ccccc3c2)c(O)c2n1CCC2 |  | < 6.00 |  | 
5 | O=c1n(CCCCNCC2CCc3ccccc3O2)c(O)c2n1CSC2 (stereo not given) |  | < 6.00 |  | 
6 | O=c1n(C/C=C/CNCC2CCc3ccccc3O2)c(O)c2n1CCC2 (stereo not given) |  | < 6.00 |  | 
7 | O=c1n(CCCCCCNCC2CCc3ccccc3O2)c(O)c2n1CCC2 (stereo not given) |  | < 6.00 | < 6.00 | 
8 | O=c1n(CCCCNCCc2ccccc2)c(O)c2n1CCC2 | < 6.00 |  |  | 
9 | O=c1scc(O)n1CCCCCCCCNCC1CCc2ccccc2O1 (stereo not given) |  | < 6.00 |  | 
10 | O=c1n(Cc2ccc(CNCC3CCc4ccccc4O3)cc2)c(O)c2n1CCC2 (stereo not given) | 7.55 | < 6.00 | < 6.00 | 
11 | O=c1n(CCCCNCc2cccs2)c(O)c2n1CCC2 | < 6.00 |  |  | 
12 | O=c1n(CCCCNCCc2ccco2)c(O)c2n1CCC2 | < 6.00 |  |  | 
13 | O=c1n(CCCCNCc2ccccn2)c(O)c2n1CCC2 | < 6.00 |  |  | 
14 | O=c1n(CCCNCC2CCc3ccccc3O2)c(O)c2n1CCC2 (stereo not given) |  | < 6.00 | < 6.00 | 
15 | O=c1n(CCCCNCCc2cccc3ccccc23)c(O)c2n1CCC2 | 7.55 | < 6.00 | < 6.00 | pKi [4]: < 6.00; pKi (D(2) dopamine receptor): < 6.00; pKi [5]: < 6.00
16 | O=c1n(Cc2cccc(CNCC3CCc4ccccc4O3)c2)c(O)c2n1CCC2 (stereo not given) |  | < 6.00 | < 6.00 | 
17 | O=c1n(CCCCNCc2ccco2)c(O)c2n1CCC2 | < 6.00 |  |  | 

Further lines, with some results ahead:

Row | pKi [1] | pKi [2] | pKi [3] | SMILES | also measured
18 | < 6.00 |  |  | O=c1n(CCCCNCCc2cccs2)c(O)c2n1CCC2 | 
19 | < 6.00 |  |  | O=c1n(CCCCNCc2ccccc2)c(O)c2n1CCC2 | 
20 |  | < 6.00 | < 6.00 | O=c1n(CCCCCNCC2CCc3ccccc3O2)c(O)c2n1CCC2 (stereo not given) | 
21 | < 6.00 |  |  | O=c1n(CCCCNCc2cccc3ccccc23)c(O)c2n1CCC2 | 
22 |  | < 6.00 |  | O=c1scc(O)n1CCCCNCC1CCc2ccccc2O1 (stereo not given) | 
23 | < 6.00 |  |  | O=c1n(CCCCNCCc2ccccn2)c(O)c2n1CCC2 | 
24 |  |  | < 6.00 | O=c1n(CCCCNCCc2ccc3ccccc3c2)c(O)c2n1CCC2 | pKi (D(2) dopamine receptor): < 6.00
25 |  | < 6.00 |  | O=c1scc(O)n1CCCCCNCC1CCc2ccccc2O1 (stereo not given) | 
26 |  | < 6.00 |  | O=c1scc(O)n1CCCCCCNCC1CCc2ccccc2O1 (stereo not given) | 
